This note sets out measurements from ChEMBL document CHEMBL1145964, “Antineoplastic agents. 487. Synthesis and biological evaluation of the antineoplastic agent 3,4-methylenedioxy-5,4'-dimethoxy-3'-amino-Z-stilbene and derived amino acid amides” (J Med Chem, 2003).

For assay [1], the species on record is Mus musculus. Description: Inhibitory activity against murine colon 26 adenocarcinoma cell. It counts as functional.
Assay [2] is described as follows: Inhibitory activity against pancreatic BXPC-3 cell line. The assay is classed as functional. Conditions: Homo sapiens.
Assay [3] in a line: Inhibitory activity against lung NSC NCI-H460 cell line. It counts as functional. Conditions: Homo sapiens.
Assay [4] is described as follows: Inhibitory activity against prostate DU145 cell line. The assay is classed as functional. Conditions: Homo sapiens, DU-145.
For assay [5], the system named is MCF7. Description: Inhibitory activity against breast MCF-7 cell line. The assay is classed as functional. Conditions: Homo sapiens.
In assay [6] the test system is P388. Description: Inhibitory activity against leukemia P388 cell line. Conditions: Mus musculus, read-out: ED50 (the source's name). The assay is classed as functional.
Assay [7] can be described thus: Inhibitory activity against CNS SF-295 cell line. It counts as functional. Conditions: Homo sapiens.
A short description of assay [8]: Inhibitory activity against colon KM2OL2 cell line. Conditions: Homo sapiens. The assay is classed as functional.
Assay [9] addresses Tubulin alpha chain (Sus scrofa) (UniProt P02550). Nature of the assay: Percent inhibitory activity (100 uM) against colchicine binding to tubulin […]. Conditions: Homo sapiens. In a few lines:
(§1)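 Cell-free colchicine-binding test: reaction mixtures held 1.0 µM tubulin, 5.0 µM [³H]colchicine and inhibitor at the stated level; percent inhibition of radiolabel binding recorded.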

The subject of assay [10] is MCF7. Description: Mitotic index in MCF-7 breast cancer cells was determined. It counts as functional, Homo sapiens.
Assay [11] deals with Tubulin alpha chain (Sus scrofa) (UniProt P02550). Description: Percent inhibitory activity (20 uM) against colchicine binding to tubulin […]. Conditions: Homo sapiens. In a few lines:
as §1

Assay [12] concerns Tubulin. Nature of the assay: Inhibitory activity against tubulin (1.0 mg/mL) assembly was determined. Conditions: Homo sapiens.
Assay [13] is described as follows: Inhibitory activity against prostate DU145. The assay is classed as functional. Conditions: Homo sapiens, DU-145, Prostate gland.
Assay [14] concerns MCF7. Description: Inhibitory activity against breast cancer cell line MCF-7. Conditions: Homo sapiens. The assay is classed as functional.
A short description of assay [15]: Inhibitory activity against pancreatic cell line BXPC-3. It counts as functional. Conditions: Homo sapiens.
In assay [16] the test system is Tubulin. Nature of the assay: Inhibitory activity against tubulin (1.0 mg/mL) assembly was determined. Conditions: Homo sapiens. This is another data set of the same source.
Assay [17] deals with Tubulin alpha chain (Sus scrofa) (UniProt P02550). Description: Percent inhibitory activity (5 uM) against colchicine binding to tubulin […]. Conditions: Homo sapiens. In a few lines:
(§2)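 Binding of [³H]colchicine to purified tubulin, not a cell assay: reaction mixtures held 1.0 µM tubulin, 5.0 µM [³H]colchicine and test compound at 2 or 5 µM as indicated. Read-out is percent inhibition of colchicine binding.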

For assay [18] the target is unchanged. Nature of the assay: Percent inhibitory activity (2 uM) against colchicine binding to tubulin […]. Conditions: Homo sapiens. In a few lines:
as §2

The target is the same in assay [19]. Nature of the assay: Percent inhibitory activity (5 uM) against colchicine binding to […]. Conditions: Homo sapiens.

pIC50: −log10 of the molar value. Converted amounts (≈) assume the structure as drawn. “And” between values parts separate entries of the source, which are not always exact repeats. Identical values can stand only once.

Sequence of Tubulin alpha chain (Sus scrofa) (P02550 whole entry, looked up): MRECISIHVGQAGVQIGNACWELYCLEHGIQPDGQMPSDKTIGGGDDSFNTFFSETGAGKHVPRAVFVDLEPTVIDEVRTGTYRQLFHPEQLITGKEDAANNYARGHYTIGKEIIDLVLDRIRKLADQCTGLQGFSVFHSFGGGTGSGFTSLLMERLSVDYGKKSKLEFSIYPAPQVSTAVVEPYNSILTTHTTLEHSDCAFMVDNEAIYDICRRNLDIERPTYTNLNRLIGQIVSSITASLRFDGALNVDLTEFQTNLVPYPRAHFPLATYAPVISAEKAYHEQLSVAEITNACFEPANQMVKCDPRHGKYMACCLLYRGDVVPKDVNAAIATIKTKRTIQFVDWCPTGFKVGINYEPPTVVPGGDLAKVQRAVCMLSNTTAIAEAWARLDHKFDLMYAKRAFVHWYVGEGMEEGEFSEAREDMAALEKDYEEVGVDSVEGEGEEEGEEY

For the compound `COc1ccc(/C=C\c2cc(OC)c(OC)c(OC)c2)cc1N`, the pIC50 in assay [1] was 8.29.

As to `COc1ccc(/C=C/c2cc(OC)c3c(c2)OCO3)cc1[N+](=O)[O-]`, the GI50 in assay [2] is over 10 µg/mL; in [3], over 10 µg/mL; in [4], over 10 µg/mL; in assay [5], over 10 µg/mL; in assay [7], 4.6 µg/mL (≈ 14 µM); in [8], over 10 µg/mL. Further, in [6], the EC50 was over 10 µg/mL.

For `COc1ccc(/C=C\c2cc(OC)c3c(c2)OCO3)cc1NC(=O)C(N)CO` (stereo not given), the inhibition in assay [9] worked out at 64%; in [11], 22%. The GI50 came out at 0.027 µg/mL (≈ 0.0699 µM) in assay [2]; 0.042 µg/mL (≈ 0.109 µM) in assay [3]; 0.014 µg/mL (≈ 0.0362 µM) in assay [4]; 0.017 µg/mL (≈ 0.044 µM) in assay [5]; 0.049 µg/mL (≈ 0.127 µM) in [7]; 0.019 µg/mL (≈ 0.0492 µM) in assay [8]. In assay [10], this compound showed a Mitotic index of 35. For the same compound, the pIC50 in [12] is under 4.40. For the same compound, the EC50 in assay [6] is 0.172 µg/mL (≈ 0.445 µM).

On to `COc1ccc(/C=C\c2cc(OC)c3c(c2)OCO3)cc1NC(=O)C(N)Cc1c[nH]c2ccccc12` (stereo not given), for which the inhibition in assay [9] was 16%. For the same compound, the GI50 in [2] was determined as 0.044 µg/mL (≈ 0.0906 µM); in [3], 0.053 µg/mL (≈ 0.109 µM); in assay [4], 0.04 µg/mL (≈ 0.0824 µM); in assay [5], 0.035 µg/mL (≈ 0.0721 µM); in assay [7] it was 0.042 µg/mL (≈ 0.0865 µM); in [8], 0.018 µg/mL (≈ 0.0371 µM). The same compound had a Mitotic index in assay [10] of 57. Further, the pIC50 in assay [12] was under 4.40. Further, in assay [6], the EC50 was 0.0653 µg/mL (≈ 0.134 µM).

As for `COc1ccc(/C=C/c2cc(OC)c3c(c2)OCO3)cc1P(=O)([O-])O.[Na+]`, the GI50 in [2] stood at 2.1 µg/mL; in assay [3], 0.41 µg/mL; in assay [4], 0.053 µg/mL; in assay [5], 0.045 µg/mL; in [7] it was 0.042 µg/mL; in assay [8], 3.8 µg/mL. For the same compound, in assay [6], the EC50 was determined as 0.025 µg/mL.

In turn, `COc1ccc(/C=C\c2cc(OC)c3c(c2)OCO3)cc1NC(=O)C(N)Cc1ccccc1` (stereo not given) showed an inhibition in assay [9] of 16%. Besides, the concentration for 50% growth inhibition (GI50) in [2] worked out at 0.2 µg/mL (≈ 0.448 µM); in assay [3], 0.044 µg/mL (≈ 0.0985 µM); in assay [4], 0.04 µg/mL (≈ 0.0896 µM); in assay [5] it was 0.044 µg/mL (≈ 0.0985 µM); in assay [7], 1.7 µg/mL (≈ 3.81 µM); in [8], 0.034 µg/mL (≈ 0.0761 µM). The same compound yielded a Mitotic index in [10] of 52. The negative-log IC50 (pIC50) in assay [12] was under 4.40. The EC50 in [6] worked out at 0.0585 µg/mL (≈ 0.131 µM).

Turning to `COc1ccc(/C=C\c2cc(OC)c3c(c2)OCO3)cc1N.Cl`, the GI50 worked out at 0.075 µg/mL in assay [2]; 0.0057 µg/mL in assay [3]; 0.0082 µg/mL in assay [4]; 0.0042 µg/mL in [5]; 0.0082 µg/mL in assay [7]; 0.035 µg/mL in assay [8]. Further, the EC50 in assay [6] was determined as 0.0388 µg/mL.

In the case of `COc1ccc(/C=C\c2cc(OC)c3c(c2)OCO3)cc1[N+](=O)[O-]`, the GI50 was found to be 0.64 µg/mL (≈ 1.94 µM) in assay [13]; 0.35 µg/mL (≈ 1.06 µM) in assay [3]; 0.36 µg/mL (≈ 1.09 µM) in assay [14]; 0.38 µg/mL (≈ 1.15 µM) in [15]; 0.33 µg/mL (≈ 1 µM) in [7]; 0.45 µg/mL (≈ 1.37 µM) in assay [8]. Further, in assay [6], the EC50 was 0.227 µg/mL (≈ 0.689 µM). In [16], this compound gave a pIC50 of 6.41.

Consider `COc1ccc(/C=C\c2cc(OC)c3c(c2)OCO3)cc1NC(=O)C(N)CS` (stereo not given), for which the inhibition in [9] was 15%. The GI50 came out at 0.2 µg/mL (≈ 0.497 µM) in assay [2]; 0.032 µg/mL (≈ 0.0795 µM) in assay [3]; 0.0046 µg/mL (≈ 0.0114 µM) in [4]; 0.05 µg/mL (≈ 0.124 µM) in assay [5]; 0.037 µg/mL (≈ 0.0919 µM) in assay [7]; 0.055 µg/mL (≈ 0.137 µM) in assay [8]. For the same compound, the Mitotic index in assay [10] stood at 42. Moreover, the pIC50 in assay [12] was under 4.40. Further, the EC50 in assay [6] amounted to 0.332 µg/mL (≈ 0.825 µM).

`COc1ccc(/C=C\c2cc(OC)c3c(c2)OCO3)cc1NC(=O)C(N)C(C)C` (stereo not given) had an inhibition in assay [9] of 14%. In addition, the GI50 amounted to 0.012 µg/mL (≈ 0.0301 µM) in [2]; 0.064 µg/mL (≈ 0.161 µM) in assay [3]; 0.036 µg/mL (≈ 0.0903 µM) in assay [4]; 0.037 µg/mL (≈ 0.0929 µM) in assay [5]; 0.055 µg/mL (≈ 0.138 µM) in assay [7]; 0.019 µg/mL (≈ 0.0477 µM) in assay [8]. Also, the Mitotic index in assay [10] came out at 48. In assay [12], this compound showed a pIC50 of under 4.40. In addition, in assay [6], the EC50 turned out to be 0.306 µg/mL (≈ 0.768 µM).

`COc1ccc(/C=C\c2cc(OC)c3c(c2)OCO3)cc1O` [Combretastatin A-2]: the GI50 in assay [2] was 0.014 µg/mL (≈ 0.0466 µM); in [3] it was 0.043 µg/mL (≈ 0.143 µM); in assay [4], 0.0054 µg/mL (≈ 0.018 µM); in assay [5], 0.0042 µg/mL (≈ 0.014 µM); in assay [7], 0.0083 µg/mL (≈ 0.0276 µM); in [8], 0.47 µg/mL (≈ 1.57 µM). In addition, the inhibition in assay [17] came to 92%; in assay [18], 79%. The EC50 in assay [6] was 0.016 µg/mL (≈ 0.0533 µM).

`COc1ccc(/C=C\c2cc(OC)c3c(c2)OCO3)cc1NC(=O)C(N)Cc1ccc(O)cc1` (stereo not given) returned an inhibition in [9] of 19%. The GI50 was found to be 0.0067 µg/mL (≈ 0.0145 µM) in assay [2]; 0.012 µg/mL (≈ 0.0259 µM) in assay [3]; 0.018 µg/mL (≈ 0.0389 µM) in assay [4]; 0.035 µg/mL (≈ 0.0757 µM) in assay [5]; 0.0097 µg/mL (≈ 0.021 µM) in [7]; 0.022 µg/mL (≈ 0.0476 µM) in assay [8]. Moreover, in [10], the Mitotic index is 44. This compound gave a pIC50 in [12] of under 4.40. In assay [6], the EC50 stood at 0.0475 µg/mL (≈ 0.103 µM).

As to `COc1ccc(/C=C\c2cc(OC)c3c(c2)OCO3)cc1N` [listing 1 of 2 here], the inhibition in assay [17] was 94%; in assay [19] it was 95%; in [18] it was 84% and 87%.

Turning to `COc1ccc(/C=C\c2cc(OC)c3c(c2)OCO3)cc1N` [listing 2 of 2 here], the GI50 in assay [3] stood at 0.005 µg/mL (≈ 0.0167 µM); in assay [5] it was 0.0047 µg/mL (≈ 0.0157 µM). In assay [12], this compound had a pIC50 of 5.51.

In [10], `COc1ccc(/C=C\c2cc(OC)c(OC)c(OC)c2)cc1O` [COMBRETASTATIN A4] gave a Mitotic index of 57. In addition, the pIC50 in assay [12] is 5.68; in assay [1], 7.74.

Consider `COc1ccc(/C=C\c2cc(OC)c3c(c2)OCO3)cc1NC(=O)CN`, for which the figures for the inhibition in assay [9] and in assay [11] were 66% and 31%, respectively. Further, the GI50 in [2] came to 0.025 µg/mL (≈ 0.0702 µM); in [3] it was 0.0042 µg/mL (≈ 0.0118 µM); in assay [4] it was 0.0028 µg/mL (≈ 0.00786 µM); in [5] it was 0.014 µg/mL (≈ 0.0393 µM); in assay [7] it was 0.059 µg/mL (≈ 0.166 µM); in [8], 0.012 µg/mL (≈ 0.0337 µM). This compound also came in with a Mitotic index in assay [10] of 52. In addition, the pIC50 in assay [12] is under 4.40. Also, the EC50 in assay [6] worked out at 0.0199 µg/mL (≈ 0.0558 µM).

Usually pIC50 stands for the negative decadic logarithm of the IC50, by convention in mol/L. High values mean a small IC50, low ones a large IC50. The term GI50 denotes the concentration at which growth is held to half of that of the control. By inhibition is commonly meant the drop in the measured response relative to a control, in per cent. A higher inhibition goes with a response far below the control.
